An excerpt weighted towards active compounds, which were near 2.3% of everything screened.
ASAP1 inh = blocks human ASAP1-stimulated Arf1 GTP hydrolysis; 360,000 tested, 0.19% active; GDP FP detection; inhibition, % at 16.5 µM; Q9ULH1; in the data active = inhibition above about 25%;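 also: 0% = vehicle with enzyme and substrate and 100% = no enzyme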
Target sequence (Q9ULH1 325-724 limits assumed): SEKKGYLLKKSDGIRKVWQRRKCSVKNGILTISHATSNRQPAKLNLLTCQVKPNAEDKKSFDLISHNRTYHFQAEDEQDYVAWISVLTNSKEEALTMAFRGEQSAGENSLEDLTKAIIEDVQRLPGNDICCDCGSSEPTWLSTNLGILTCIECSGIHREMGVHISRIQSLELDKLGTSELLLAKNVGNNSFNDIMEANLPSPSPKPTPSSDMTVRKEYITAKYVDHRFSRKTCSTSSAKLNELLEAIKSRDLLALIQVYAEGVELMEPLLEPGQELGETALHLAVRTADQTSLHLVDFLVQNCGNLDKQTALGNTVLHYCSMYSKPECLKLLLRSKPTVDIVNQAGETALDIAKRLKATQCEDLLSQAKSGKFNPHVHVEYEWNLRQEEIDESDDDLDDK
SKKanGAS inh = inhibitors of SKKanGAS S. pyogenes growth in kanamycin (SK-promoter or general growth effect) | BacTiter-Glo, 6 h | inhibition, % at 7.5 µM | 300,000 tested, 1.3% active | AID 1662;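 active = mean replicate score, as percent of positive control median, at least 50; inconclusive = mean below 50 but one replicate at or above 50; inactive = mean and every replicate below 50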;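 also: strain carries kanamycin resistance gene driven by streptokinase promoter and grows in 40 µg/ml kanamycin; loss of luminescence reflects streptokinase promoter inhibition or plain growth inhibition; 0% = median of DMSO wells and 100% = positive control at its reference dose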
ARFGAP1 inhibitor = rat ARFGAP1 inhibition | Q62848 | Arfgap1-stimulated ARF1 GTP hydrolysis, GDP FP detection | inhibition, % at 16.5 µM | 360,000 tested, 0.26% active;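 active = inhibition above a per-plate limit, mean inhibition of low control wells plus 3 SD, cut at about 25% in these data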;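 also: 0% = DMSO wells with enzyme and 100% = wells lacking Arfgap1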
Target sequence (Q62848 1-136 limits assumed): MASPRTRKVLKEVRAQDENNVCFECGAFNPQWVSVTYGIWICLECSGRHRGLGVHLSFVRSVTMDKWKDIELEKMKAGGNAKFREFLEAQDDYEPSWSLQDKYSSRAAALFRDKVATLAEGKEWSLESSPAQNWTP
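Material: rat Arfgap1 catalytic domain, aa 1-136; also added: human ARF1(Δ1-17)-GTP substrate; compound dosing: one concentration, 16.5 µM, DMSO 1.26%; incubation: GTP hydrolysis reaction 2 h at 25 °C; measured by: Tracer-displacement fluorescence polarization with EDTA stop, 620/688 nm; evaluation: % inhibition from polarization; repeats: one replicate per compound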
Calb FLC = C. albicans growth modulation with fluconazole; growth inhibition, % (concentration not given with the values); 300,000 tested, 0.57% active; C. albicans CaCi-2 + fluconazole, Alamar Blue growth, 48 h; AID 1979;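 active = growth inhibition above about 58% in most replicates, limit read from the data, passing the limit was not always enough; inconclusive = exactly half the replicates above a set limit; inactive = most replicates below a set limit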;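 also: all wells also contain fluconazole at 8 µg/ml as a sub-toxic cotreatment; 0% = median of DMSO wells and 100% = median of geldanamycin control wells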
sPLA2-III inh = Blocks human group III sPLA2 activity; 370,000 tested, 0.56% active; QFRET BODIPY PC-A2 liposome hydrolysis, fluorescence; Q9NZ20; inhibition, % at 12.2 µM;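 active = inhibition above mean plus 3 SD of compounds lying within the high and low control bounds, cut at about 19% in these data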;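 also: 0% = median of test compound wells and 100% = no enzyme DMSO wells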
Numbers without * were called inactive; u = inconclusive; x = no result shown.

SMILES	ASAP1 inh	SKKanGAS inh	ARFGAP1 inhibitor	Calb FLC	sPLA2-III inh
CCn1cc(C(=O)O)c(=O)c2cc(F)c(N3CCN(S(=O)(=O)c4ccc(NC(C)=O)cc4)CC3)cc21	1	53*	1	-1	-1
O=C(COc1ccc2c(c1)CCC2)NCc1cccc(Cl)c1	-3	19	-8	72*	-3
O=C1c2cccc(NCCNCCO)c2C(=O)c2cccc(NCCNCCO)c21	11	x	-4	x	30*
Cn1c(O)c(N=NC(=O)c2cc(-c3cccs3)nc3ccccc23)c2ccccc21	0	80*	1	-1	0
C/C(N)=C(/C#N)C(=O)COC(=O)c1cc(-c2cccc3ccccc23)nc2ccccc12	0	62*	2	u	-2
CC1(C)CC(N=Cc2c(O)n(Cc3ccc4c(c3)OCO4)c(=O)c3ccccc23)CC(C)(C)N1	-3	2	8	88*	0
COC(=O)[C@H](C(C)C)N(CCCc1cn(Cc2ccc(C)cc2)nn1)S(=O)(=O)c1ccccc1Br	x	x	x	x	-16
O=C(Nc1nnc(-c2ccc3c(c2)CCCC3)o1)c1c(F)cccc1F	-11	95*	-2	u	-12
COC(CN(C)C(=O)c1ccc2c(c1)NC(=O)c1ccccc1S2)OC	7	4	0	120*	-2
Cc1ccc(-c2nnc(SCC(=O)Nc3ccc(F)cc3F)n2Cc2ccco2)cc1	x	x	x	x	7
Cn1c(=O)c(C(=O)NNC(=O)c2ccccc2Cl)c(O)c2ccccc21	-2	51*	0	-8	17
CC(C)n1nnnc1C1(C)Cn2nccc2C(=O)N1Cc1cccc(C(F)(F)F)c1 (centres undefined)	x	x	x	x	3
CCOC(=O)CC[C@@]1(C(=O)OCC)C[C@@H](CC(=O)N2CCSCC2)C(=O)N2CCCC=C21	x	x	x	x	15
CC(C)(C)c1ccc(OCC(=O)Nc2ccc(C(=O)Nc3ccccc3C(=O)O)cc2)cc1	10	83*	-4	11	-13
Cc1cc(NC(=O)c2cccc(Oc3ccccc3)c2)n[nH]1	11	31	-7	96*	-2
O=C(c1ccc2c(c1)OCO2)N1CCC2(CC1)Oc1ccc(Cl)cc1C(=O)C21CC(c2cccnc2)=NO1 (centres undefined)	-12	20	-11	84*	-11
CCN(C(=O)Cn1nnc(-c2ccncc2)n1)c1ccccc1	x	x	x	x	14
CNC(=S)N/N=C/c1c(C(=O)OC)cnn1-c1ccc(F)cc1F	6	-1	-3	11	14
Cc1ccc(NC2=Nc3ccccc3N3C2=Nc2c(c(C)nn2-c2ccccc2)C3c2ccc(O)c(O)c2)cc1 (centres undefined)	18	x	23	x	-27
Oc1ccc(/C=N/Nc2nc(N3CCCCCC3)nc(N3CCCCCC3)n2)c(O)c1	19	112*	15	-16	-20
CCCCn1c(=O)[nH]c(=O)c2c1nc(-c1ccc(-c3ccccc3Br)o1)n2CC	15	2	-1	104*	0
COC(=O)[C@]12C[C@H](CC(=O)N3CCOCC3)C(=O)N(Cc3ccccc3)C1=C[C@H](C1CCCC1)O[C@@H]2C	-2	x	-3	x	-4
c1ccc(N2CCN(c3nc(-c4ccccn4)nc4ccccc34)CC2)cc1	4	100*	1	18	12
CCC(C)Sc1cccc(-c2nc3ccc(C)cn3c2NCc2ccccc2)c1 (centres undefined)	9	67*	-1	-4	-6
COc1ccccc1N(C(=O)CCl)c1cn(C(C)=O)c2ccccc12	-2	5	0	3	-7
SMILES	ASAP1 inh	SKKanGAS inh	ARFGAP1 inhibitor	Calb FLC	sPLA2-III inh
CCCCNC(=O)C[C@@H]1C[C@]2(C(=O)OCC)CCC3=C2N(CCC3)C1=O	x	x	x	x	0
C#CCNC(=O)C[C@@H]1C(=O)N(CC=C)C2=CCCCC[C@]21C(=O)OC	x	x	x	x	3
Cc1ccc(S(=O)(=O)N2c3ccccc3C[C@H]2CCC(=O)c2ccccc2)cc1	x	x	x	x	9
CCN(CC)CCNC(=O)c1cc2c(-c3ccc(Cl)cc3)nn(C)c2s1	4	1	3	-3	6
O=C1C(Cl)=C(N2CCCCC2)C(=O)C(Cl)=C1c1cnc(N2CCCCC2)s1	x	42	x	22	x
CCCCCCCCCCCCN1[C@@H](CC(=O)O)c2cc(C(F)(F)F)ccc2S1(=O)=O	-3	89*	-17	-9	-26
CC(C)C[C@H]1CNC(=O)C(=O)N1C[C@@H]1CCCN1C[C@H](Cc1ccccc1)N1C[C@H](CC(C)C)N(CC2CCCCC2)C(=O)C1=O	-7	x	-3	x	11
Cn1cc(C(c2ccccc2OCC(=O)O)c2cn(C)c3ccccc23)c2ccccc21	-2	9	9	68	-7
CC1(C)Nc2cccc3cccc(c23)N1	-2	x	15	x	18
Cn1c2ccccc2c(=O)c2c(=O)n(C3CCCCC3)c(-c3cccs3)nc21	8	60*	-5	42	-1
O=C(COc1ccc(Cl)cc1)NC1CCSC1=O (centres undefined)	-1	6	-8	102*	8
CCNC(=O)N1CCN(c2ccc(N3CCN(C(=O)NCC)[C@@H](C)C3)c(C)c2)[C@H](C)C1	-6	x	4	x	15
C[C@@H](N)C(=O)Nc1ccc(Cl)cc1C(=O)c1ccc[nH]1	x	x	x	x	0
COc1cccc(NC(=O)n2ccc3ccc(-c4ccc5cc[nH]c5c4)cc32)c1	x	x	x	x	-18
Cc1cc(C)nc(NC(=NCc2ccc3c(c2)OCO3)NC(=O)Nc2ccccc2)n1	4	x	15	122*	4
COc1ccc(CCCC(=O)N/N=C/c2cccc(OC)c2O)cc1C	0	75*	-4	1	-18
COc1ccccc1NC(c1cccnc1)c1ccc2cccnc2c1O (centres undefined)	0	5	6	82*	-6
O=C(NC1CCCCN(Cc2cccc(C(F)(F)F)c2)C1=O)c1cccc([N+](=O)[O-])c1 (centres undefined)	x	x	x	x	4
O=C(C1CCCCC1)N1CCC(c2nc3c(nnn3Cc3ccccc3Cl)c(=O)[nH]2)CC1	-10	x	-9	x	-14
CCCC(=O)NC(c1ccco1)c1cc([N+](=O)[O-])c2cccnc2c1O (centres undefined)	2	54*	-11	109*	11
Cc1cc(N2CCNC[C@@H]2C)ccc1N1CCN(Cc2ccccc2)[C@@H](C)C1	10	x	4	x	6
COc1cccc(NC(=O)CN(C)C(=O)c2ccc(N3CCOCC3)c([N+](=O)[O-])c2)c1	3	-13	13	-4	1
Oc1ccc(Br)cc1-c1n[nH]c(=S)n1Cc1ccccc1	2	32	-3	18	6
Cc1ccnc(NC(=S)N2CCN(c3cccc(C(F)(F)F)c3)CC2)c1	-9	68*	14	8	8
O=C(NNc1cc(Cl)cc(Cl)c1)c1cccs1	12	2	-4	-33	9
O=C(CSc1cc(Cl)ccc1Cl)N/N=C/c1ccc[nH]1	x	x	x	x	-2
C=CCn1c(NC(=O)c2ccc(C)cc2)nc2ccccc21	11	59*	10	1	-2
Cc1ccc(NC(=S)NNC(=O)c2ccc(N3CCOCC3)c([N+](=O)[O-])c2)cc1Cl	12	22	-4	1	17
Cc1ccc(NS(=O)(=O)c2cc3c(cc2Cl)NC(=O)CO3)cc1C	x	x	x	x	-33

Bioassay records from PubChem BioAssay.
